Source: ChEMBL document CHEMBL3044760, “Synthesis and insecticidal activity of heptafluoroisopropyl-containing benzoylphenylurea structures” (2010)
Active and inactive are the calls of the source. The rule behind the calls is not given here.

Experiments:
Mythimna separata [1] = assay: Insecticidal activity against Mythimna separata (Oriental armyworm) second-instar larvae reared on compound pre-treated corn disks assessed as larval mortality at 0.25 mg/L measured 7 days post compound treatment by leaf-dip method; type: functional
How it was run: (§1)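 Leaf-dip: corn disks dipped 5 s in test solution, air-dried on filter paper, set on agar in 7 cm Petri dishes, with water-dipped disks as controls. Ten second-instar larvae per disk; dishes sealed with ventilated lids and stored inverted. Mortality scored at 7 days and corrected by Abbott's formula when needed. Diflubenzuron run under the same conditions.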

Mythimna separata [2] = assay: Insecticidal activity against Mythimna separata (Oriental armyworm) second-instar larvae reared on compound pre-treated corn disks assessed as larval mortality at 0.125 mg/L measured 7 days post compound treatment by leaf-dip method; type: functional; how it was run: as §1
Mythimna separata [3] = assay: Insecticidal activity against Mythimna separata (Oriental armyworm) second-instar larvae reared on compound pre-treated corn disks assessed as larval mortality at 15.625 mg/L measured 7 days post compound treatment by leaf-dip method; type: functional; how it was run: as §1
Mythimna separata [4] = assay: Insecticidal activity against Mythimna separata (Oriental armyworm) second-instar larvae reared on compound pre-treated corn disks assessed as larval mortality at 31.25 mg/L measured 7 days post compound treatment by leaf-dip method; type: functional; how it was run: as §1
Mythimna separata [5] = assay: Insecticidal activity against Mythimna separata (Oriental armyworm) second-instar larvae reared on compound pre-treated corn disks assessed as larval mortality at 62.5 mg/L measured 7 days post compound treatment by leaf-dip method; type: functional; how it was run: as §1
Bemisia tabaci [6] = assay: Insecticidal activity against Bemisia tabaci (sweet potato whitefly) nymphs assessed as suppression of larval pupation at 0.3 mg of ai/ha; type: functional, organism-based
Spodoptera littoralis [7] = assay: Insecticidal activity against Spodoptera littoralis worm third-instar larvae grown on compound pre-treated caster bean leaves assessed as larval mortality at 0.5 mg of ai/L as Rimon EC formulation measured 4 days post compound treatment; type: functional
How it was run: (§2)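 Castor bean leaves treated at 0.25 or 0.5 mg ai/L formulation and fed to S. littoralis third instars (11 ± 1 mg) for 4 days, then moved to untreated leaves for 4 more days. Larval mortality scored at day 4 and day 8.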

Spodoptera littoralis [8] = assay: Insecticidal activity against Spodoptera littoralis worm third-instar larvae grown on compound pre-treated caster bean leaves assessed as larval weight gain at 0.5 mg of ai/L as Rimon EC formulation measured 8 days post compound treatment relative to untreated control; type: functional
Spodoptera littoralis [9] = assay: Insecticidal activity against Spodoptera littoralis worm third-instar larvae grown on compound pre-treated caster bean leaves assessed as larval mortality at 0.5 mg of ai/L as Rimon EC formulation measured 8 days post compound treatment; type: functional; how it was run: as §2
Mythimna separata [10] = assay: Insecticidal activity against Mythimna separata (Oriental armyworm) second-instar larvae reared on compound pre-treated corn disks assessed as larval mortality at 10 mg/L measured 7 days post compound treatment by leaf-dip method; type: functional; how it was run: as §1
Spodoptera littoralis [11] = assay: Insecticidal activity against Spodoptera littoralis worm third-instar larvae grown on compound pre-treated caster bean leaves assessed as larval weight gain at 0.25 mg of ai/L measured 8 days post compound treatment relative to untreated control; type: functional
Spodoptera littoralis [12] = assay: Insecticidal activity against Spodoptera littoralis worm third-instar larvae grown on compound pre-treated caster bean leaves assessed as larval mortality at 0.5 mg of ai/L measured 4 days post compound treatment; type: functional; how it was run: as §2
Spodoptera littoralis [13] = assay: Insecticidal activity against Spodoptera littoralis worm third-instar larvae grown on compound pre-treated caster bean leaves assessed as larval weight gain at 0.5 mg of ai/L measured 8 days post compound treatment relative to untreated control; type: functional
Mythimna separata [14] = assay: Insecticidal activity against Mythimna separata (Oriental armyworm) second-instar larvae reared on compound pre-treated corn disks assessed as larval mortality at 12.5 mg/L measured 7 days post compound treatment by leaf-dip method; type: functional; how it was run: as §1
Bemisia tabaci [15] = assay: Insecticidal activity against Bemisia tabaci (sweet potato whitefly) nymphs assessed as effect on larval pupation; type: functional, organism-based
Spodoptera littoralis [16] = assay: Insecticidal activity against Spodoptera littoralis worm third-instar larvae grown on compound pre-treated caster bean leaves assessed as larval mortality at 0.5 mg of ai/L measured 8 days post compound treatment; type: functional; how it was run: as §2
Spodoptera littoralis [17] = assay: Insecticidal activity against Spodoptera littoralis worm third-instar larvae grown on compound pre-treated caster bean leaves assessed as larval mortality at 0.25 mg of ai/L measured 4 days post compound treatment; type: functional; how it was run: as §2
Spodoptera littoralis [18] = assay: Insecticidal activity against Spodoptera littoralis worm third-instar larvae grown on compound pre-treated caster bean leaves assessed as larval mortality at 0.25 mg of ai/L measured 8 days post compound treatment; type: functional; how it was run: as §2
Mythimna separata [19] = assay: Insecticidal activity against Mythimna separata (Oriental armyworm) second-instar larvae reared on compound pre-treated corn disks assessed as larval mortality at 50 mg/L measured 7 days post compound treatment by leaf-dip method; type: functional; how it was run: as §1
Plutella xylostella = assay: Insecticidal activity against Plutella xylostella (diamondback moth) […] using 5% compound EC formulation at 37.5 g of ai/ha measured after 7 days field trial; type: functional
Cnaphalocrocis medinalis = assay: Insecticidal activity against rice leaf roller third-instar larvae using 5% compound EC formulation at 25 g of ai/ha measured after 10 days field plot trial; type: functional, organism-based
Pieris rapae = assay: Insecticidal activity against imported cabbage worm measured 7 days after application of compound at 2000 diluent 5% EC; type: functional, organism-based
Mythimna separata [20] = assay: Insecticidal activity against Mythimna separata (Oriental armyworm) second-instar larvae reared on compound pre-treated corn disks assessed as larval mortality at 5 mg/L measured 7 days post compound treatment by leaf-dip method; type: functional; how it was run: as §1

## O=C(NC(=O)c1c(F)cccc1F)Nc1c(F)cc(C(F)(C(F)(F)F)C(F)(F)F)cc1F
Mythimna separata [1]
  mortality at 0.25 µg/mL: 100%
Mythimna separata [2]
  mortality at 0.125 µg/mL: 62.7%

## Cc1cc(C(F)(C(F)(F)F)C(F)(F)F)ccc1NC(=O)NC(=O)c1c(F)cccc1F
Mythimna separata [3]
  mortality at 15.625 µg/mL: 56.6%
Mythimna separata [4]
  mortality at 31.25 µg/mL: 100%

## O=C(NC(=O)c1c(F)cccc1F)Nc1ccc(C(F)(C(F)(F)F)C(F)(F)F)c(Br)c1
Mythimna separata [3]
  mortality at 15.625 µg/mL: 46.6%
Mythimna separata [4]
  mortality at 31.25 µg/mL: 100%

## O=C(NC(=O)c1c(F)cccc1F)Nc1ccc(C(F)(C(F)(F)F)C(F)(F)F)cc1
Mythimna separata [3]
  mortality at 15.625 µg/mL: 43.3%
Mythimna separata [4]
  mortality at 31.25 µg/mL: 100%

## COc1ccc(NC(=O)NC(=O)c2c(F)cccc2F)c(C(F)(C(F)(F)F)C(F)(F)F)c1
Mythimna separata [5]
  mortality at 62.5 µg/mL: 100%
Mythimna separata [4]
  mortality at 31.25 µg/mL: 86.6%

## O=C(NC(=O)c1c(F)cccc1F)Nc1ccc(C(F)(C(F)(F)F)C(F)(F)F)cc1F
Mythimna separata [1]
  mortality at 0.25 µg/mL: 100%
Mythimna separata [2]
  mortality at 0.125 µg/mL: 63.3%

## O=C(NC(=O)c1c(F)cccc1F)Nc1ccc(OC(F)(F)C(F)OC(F)(F)F)c(Cl)c1 (stereo unspecified) [NOVALURON]
Bemisia tabaci [6]
  Activity: Active
Spodoptera littoralis [7]
  mortality: 6%
Spodoptera littoralis [8]
  Activity: 44%
Spodoptera littoralis [9]
  mortality: 78%

## O=C(NC(=O)c1ccccc1)Nc1ccc(C(F)(C(F)(F)F)C(F)(F)F)cc1
Mythimna separata [10]
  mortality at 10 µg/mL: 68.1%
Spodoptera littoralis [11]
  Activity: 69%
Spodoptera littoralis [12]
  mortality: 18%
Spodoptera littoralis [13]
  Activity: 94%
Mythimna separata [14]
  mortality at 12.5 µg/mL: 100%
Bemisia tabaci [15]
  Activity: inactive
Spodoptera littoralis [16]
  mortality: 22%
Spodoptera littoralis [17]
  mortality: 8%
Spodoptera littoralis [18]
  mortality: 14%

## O=C(NC(=O)c1c(F)cccc1F)Nc1ccc(C(F)(C(F)(F)F)C(F)(F)F)cc1Cl
Mythimna separata [3]
  mortality at 15.625 µg/mL: 20%
Mythimna separata [4]
  mortality at 31.25 µg/mL: 100%

## Cc1ccc(NC(=O)NC(=O)c2c(F)cccc2F)c(C(F)(C(F)(F)F)C(F)(F)F)c1
Mythimna separata [5]
  mortality at 62.5 µg/mL: 100%
Mythimna separata [4]
  mortality at 31.25 µg/mL: 93.3%

## O=C(NC(=O)c1c(F)cccc1F)Nc1ccc(C(F)(C(F)(F)F)C(F)(F)F)c(Cl)c1
Mythimna separata [3]
  mortality at 15.625 µg/mL: 86.6%
Mythimna separata [4]
  mortality at 31.25 µg/mL: 100%

## Cc1cc(C(F)(C(F)(F)F)C(F)(F)F)cc(C)c1NC(=O)NC(=O)c1ccccc1Cl
Mythimna separata [10]
  mortality at 10 µg/mL: 69.1%
Mythimna separata [19]
  mortality at 50 µg/mL: 100%

## Cc1cc(C(F)(C(F)(F)F)C(F)(F)F)cc(C)c1NC(=O)NC(=O)c1c(F)cccc1F
Mythimna separata [1]
  mortality at 0.25 µg/mL: 80%
Spodoptera littoralis [11]
  Activity: 45%
Spodoptera littoralis [12]
  mortality: 18%
Spodoptera littoralis [13]
  Activity: 31%
Plutella xylostella
  Activity: >92%
Mythimna separata [2]
  mortality at 0.125 µg/mL: 50%
Cnaphalocrocis medinalis
  Activity: Active
Bemisia tabaci [15]
  Activity: inactive
Spodoptera littoralis [16]
  mortality: 78%
Spodoptera littoralis [17]
  mortality: 8%
Pieris rapae
  Activity: Active
Spodoptera littoralis [18]
  mortality: 36%

## O=C(NC(=O)c1ccccc1Cl)Nc1ccc(C(F)(C(F)(F)F)C(F)(F)F)cc1
Mythimna separata [10]
  mortality at 10 µg/mL: 100%
Mythimna separata [20]
  mortality at 5 µg/mL: 66.9%

## O=C(NC(=O)c1c(F)cccc1F)Nc1ccc(Br)cc1C(F)(C(F)(F)F)C(F)(F)F
Mythimna separata [3]
  mortality at 15.625 µg/mL: 56.6%
Mythimna separata [4]
  mortality at 31.25 µg/mL: 100%

## O=C(NC(=O)c1c(F)cccc1F)Nc1ccc(Cl)cc1 [DIFLUBENZURON]
Mythimna separata [1]
  mortality at 0.25 µg/mL: 100%
Mythimna separata [2]
  mortality at 0.125 µg/mL: 69.5%
